Assay: Toxicity liver stage against HepG2, at 10uM
Format: cell-based
Set-up: test concentration 10 uM, cell line HepG2-A16-CD81EGFP
Settings: human, HepG2-A16-CD81EGFP cells; read-out: INHIBITION
Summary of the method: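 Uninfected HepG2-A16-CD81EGFP cells, 3 × 10^3 per well, 1536-well, plated on prespotted compound at 10 μM final, parasite-free screening media added to match infected plates; puromycin 10 μM positive, DMSO 0.5% negative; run in parallel with 48 h PbLuc assay at 37 °C, 5% CO2; viability by CellTiter-Glo luminescence, normalized to controls.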

In order of rising cytotoxicity at 10 µM:
1. COc1ccccc1OC1CCN(C(=O)CCCn2ccnc2)CC1  -183%
2. CNC(=O)C1Cn2ccnc2C2(CCN(C(=O)CC3CCCC3)CC2)O1 (stereo unspecified)  -145%
3. Cc1ccc(C(=O)N(C)CCOc2ccccc2F)c(=O)[nH]1  -136%
4. CN(C)C(=O)N1CCN(C(=O)Nc2nc(-c3ccccc3)ns2)CC1  -136%
5. O=C([C@@H]1COC[C@H]2CN(c3ccncn3)C[C@H]21)N1CCCC1  -133%
6. NC(=O)C1CCN(C(C(=O)O)c2ccc(Cl)c(C(F)(F)F)c2)CC1 (stereo unspecified)  -107%
7. Cn1cc(C(C)(O)CNc2ccccn2)cn1 (stereo unspecified)  -43.6%
8. CNC(=O)c1cn[nH]c1C1CCN(Cc2ccccc2F)C1 (stereo unspecified)  -30.8%
9. O=C(Cn1ccnc1)N1CCC(n2cc(-c3cccc(Cl)c3)nn2)CC1  -23.4%
10. O=C1CCCN1CCCC(=O)N1CCCC(c2ccn[nH]2)C1 (stereo unspecified)  -22.8%
11. Cc1ccc2c(c1)CN(C(=O)c1cccs1)C(CN(C)C)CO2 (stereo unspecified)  -16.5%
12. O=C(Nc1ccc(Cl)cn1)c1cncc(C2CCNCC2)n1  -13.5%
13. COc1ccc(S(=O)(=O)NCC(C)(O)c2cccs2)cc1Cl (stereo unspecified)  -11.5%
14. CC(C)(C)OC(=O)NCC(=O)NCc1ccc(Cl)s1  -11.3%
15. Cc1ccc(N(CCC#N)C(=O)CN2CCCC2c2ccsc2)cc1C (stereo unspecified)  -11.2%
16. COCCn1ccnc1C1CCN(Cc2ccccc2C#N)CC1  -10.2%
17. c1cnn(CCNCc2ccc(N3CCCCC3)cc2)c1  -10.1%
18. Cc1nc(C)n(C2CCCN(C(=O)c3sccc3C3CC3)C2)n1 (stereo unspecified)  -9.68%
19. CCNC(=O)c1ccc(N2CCCC(c3nccn3C(C)C)C2)nc1 (stereo unspecified)  -8.39%
20. O=C(c1cnn(-c2ccccc2F)c1)N1CCN(CCO)CC1  -8.18%
21. O=C(Nc1ccc(N2CCCCC2)nc1)N1CCc2sccc2C1  -7.98%
22. CCCn1nc(C)c(CNC(=O)C2COc3ccc(OC)cc3C2)c1C (stereo unspecified)  -7.79%
23. O=C(c1cccc2c1OCCO2)N1CCCC(n2ccnc2)C1 (stereo unspecified)  -6.92%
24. Cc1cccc(NC(=O)CCC(=O)NCC(=O)c2ccccc2F)c1  -6.56%
25. Cc1ccc(-c2ncc(C(=O)NCCNC(=O)C(C)C)s2)c(C)c1  -6.53%
26. CN(C)C(=O)COC[C@]12COC[C@H]1CN(CC1CCC1)C2  -6.07%
27. CCC(CNS(C)(=O)=O)Oc1ccccc1F (stereo unspecified)  -6%
28. CO[C@@H]1CCC[C@@H](N(C)C(=O)c2cc(F)ccc2F)[C@H]1O  -5.38%
29. CN(Cc1ccco1)C(=O)Nc1cccnc1N1CCCC1  -5.3%
30. Cn1cc(NC(=O)c2cccc3cccnc23)ccc1=O  -4.83%
31. O=C(C1=NN(Cc2ccccc2)c2ccccc2S1(=O)=O)N1CCCC1  -4.65%
32. O=C(NCc1ccc(F)cc1)C1CCCN(c2ccc3nncn3n2)C1 (stereo unspecified)  -4.46%
33. CC(Cc1ccccc1Br)NC(=O)CCS(C)(=O)=O (stereo unspecified)  -4.44%
34. COCCc1nnc(NC(=O)CCCc2ccccc2)o1  -4.34%
35. CCN(C(=O)c1ccc(-c2ccccc2)nc1C)C1CC(=O)NC1=O (stereo unspecified)  -4.18%
36. CCCc1nnnn1CC(=O)NCc1cccc(C)c1  -3.94%
37. Cc1cc(C)n(CC2CN(CCOc3ccccc3C#N)CCO2)n1 (stereo unspecified)  -3.71%
38. O=C(CCC(=O)N1CCOCC1)NCc1cccnc1-n1cccn1  -3.65%
39. CCSc1ccccc1C(=O)N1CC2(COC(C)(C)OC2)C1  -3.45%
40. Cc1ccc(F)c(N2CCCC(NS(=O)(=O)CCCF)C2=O)c1 (stereo unspecified)  -3.14%
41. CN(C)c1ccc(CNC(=O)NCCc2cn3ccccc3n2)cn1  -3.06%
42. Cc1ccc(CN2CC[C@@H](NC(=O)c3cccnc3)[C@H](O)C2)s1  -2.68%
43. O=C1CN(C(=O)C2CCCCC2)CC(O)CN1Cc1ccco1 (stereo unspecified)  -2.67%
44. O=C(O)c1ccc(C2CCCN(Cc3ccc(-c4cc[nH]n4)o3)C2)cc1 (stereo unspecified)  -2.43%
45. Cc1ccc(C(=O)N2C[C@H]3CCC[C@@]3(COc3ccccn3)C2)nc1  -2.23%
46. CNC(=O)[C@H]1C[C@@H]2CN(S(=O)(=O)c3ccc(C)cc3)C[C@@H]2N1C  -2.19%
47. Cc1ccccc1CN(CC(=O)O)C(=O)COCC1CC1  -1.92%
48. Cc1c(CCC(=O)N2CCOC(c3cnccn3)C2)cnn1C (stereo unspecified)  -1.87%
49. CCN(CC(=O)Nc1cc(Cl)ccc1C)C(=O)c1ccncc1  -1.73%
50. Cc1ccccc1CNC(Cn1cncn1)c1ccccc1 (stereo unspecified)  -1.45%
51. CC(OCC(F)(F)F)C(=O)N1CCN(S(C)(=O)=O)CC1 (stereo unspecified)  -1.33%
52. CNC(=O)NCC(CO)Cc1cccc(OC(F)(F)F)c1 (stereo unspecified)  -1.28%
53. Cc1cnn(C2CN(Cc3nc4cc(Cl)ccc4n3C)C2)c1  -1.16%
54. Cc1cccc(OCC2CCCN(C(=O)CCn3ccccc3=O)C2)c1 (stereo unspecified)  -0.987%
55. Cc1ccc(CNC2CCCc3c2cnn3C)s1 (stereo unspecified)  -0.987%
56. O=C(NCC1CCOC1)c1csc(-c2ccccc2)n1 (stereo unspecified)  -0.755%
57. CCS(=O)(=O)N1CC(=O)N(CCOc2ccccc2)CC(O)C1 (stereo unspecified)  -0.739%
58. Cc1cc(NCc2cccnc2)n2nc(C)cc2n1  -0.719%
59. O=C(c1ccncn1)N1CCC[C@]2(C[C@H](Oc3ncccc3F)CO2)C1  -0.588%
60. COc1ccc(-n2ncc3c2NC(=O)CSC3CC(C)C)cc1 (stereo unspecified)  -0.418%
61. Cc1noc(NC(=O)c2ccccc2)n1  -0.269%
62. CN(C)C(=O)CCNC(=O)Nc1cccc(Cl)c1-n1cccn1  0.399%
63. Cc1noc(C)c1CN1CCCC2(C1)CN(c1nncs1)CCO2 (stereo unspecified)  0.922%
64. CC1c2ncc(CNC(=O)C3CC3)n2CCN1Cc1ccsc1 (stereo unspecified)  1.06%
65. CN(C)c1ncccc1C(=O)N1CCc2c(ncn2C2CC2)C1  1.28%
66. COc1ccc(C(=O)NCC(c2cccn2C)N2CCCC2)c(OC)c1 (stereo unspecified)  1.31%
67. COc1cccc(C2(NC(=O)CCNC(C)=O)CC2)c1  1.6%
68. O=C(NCCc1c[nH]cn1)c1n[nH]c2c1CCC2  1.67%
69. CCN1CCN(c2ccc(F)cc2C(C)NCc2noc(C)n2)CC1 (stereo unspecified)  1.8%
70. CCn1cc(S(=O)(=O)NC2(CN3CCOCC3)CCCCC2)c(C)n1  1.88%
71. COCCN(Cc1coc(-c2ccc(OC)cc2)n1)C1CC1  2.1%
72. Cc1nc[nH]c1CN(Cc1ccccc1)Cc1nccs1  2.14%
73. N#Cc1cn(CCCN2CCc3ccccc3C2)c(=O)[nH]c1=O  2.72%
74. CC(C)CCCC1CN(C(=O)c2cnc[nH]2)CCO1 (stereo unspecified)  2.83%
75. O=C1C(Nc2ncccn2)CCN1c1ccccc1OC(F)F (stereo unspecified)  2.88%
76. Cc1nccc(N[C@H]2CN(CC(C)(C)N3CCOCC3)C[C@@H]2C2CC2)n1  3.03%
77. Cc1cc(C)n(CC2CCCCN2C(=O)c2ccc(C(N)=O)cc2)n1 (stereo unspecified)  3.09%
78. CN1CCN(Cc2nnc(C3CCN(C4CCCCC4)CC3)n2C)CC1  3.18%
79. Cc1nn(C)c2c(=O)n(Cc3ccc(F)cc3)nnc12  3.41%
80. CO[C@@H]1CC[C@H]2[C@H]1OCCN2C(=O)c1ccc(C)o1  3.68%
81. Cn1cc(C(C)(O)CNc2ccc(Cl)c(C#N)n2)cn1 (stereo unspecified)  3.97%
82. CC(C)NC(=O)N1CCc2onc(C(=O)Nc3cccnc3)c2C1  4.32%
83. O=C(c1n[nH]cc1Cl)N1CCSCC1  4.51%
84. Cc1cccc(-c2nnn3c2COC(CNCc2nccs2)C3)c1 (stereo unspecified)  4.51%
85. CSc1ccc(-c2nc(CN3CCC(C(N)=O)CC3)c(C)o2)cc1  4.58%
86. CCc1ncc2c(n1)CN(CC(=O)N1CCc3sccc3C1)CC2  4.83%
87. CCS(=O)(=O)NCC(=O)Nc1cc(CC(C)(C)C)n[nH]1  5.01%
88. Cn1ccc(CN2CCC(CO)CC2)cc1=O  5.1%
89. CCNC(=O)[C@@H]1C[C@@H](NC(=O)Cc2cc(C)no2)CN1Cc1ccsc1  5.62%
90. Cc1ccnn1CCN1CCCC2(CCC(=O)N(C3CCCC3)C2)C1 (stereo unspecified)  5.93%
91. CNC(=O)c1nc2c(s1)CCN(C(=O)c1cccnc1)CC2  6%
92. Cc1c(-c2ccncc2)n[nH]c1NC(=O)CCOC(C)C  6.58%
93. Cc1cc(C)n(C2CCCN(C(=O)CCNS(C)(=O)=O)C2)n1 (stereo unspecified)  6.62%
94. Clc1ccc(C(CNCc2ccncc2)n2cccn2)cc1 (stereo unspecified)  6.73%
95. Cc1cc(C)c(CNC(=O)C(C)Oc2ccccc2F)c(=O)[nH]1 (stereo unspecified)  6.99%
96. CCN1CC(C(=O)N(C)Cc2ccon2)CC1=O (stereo unspecified)  7.08%
97. Cn1c(NC(=O)CCS(=O)(=O)C2CCCC2)nc2cc(Cl)ccc21  7.42%
98. CC(C)(C)OC(=O)NC(C)(C)c1noc(CN2CCCCC2)n1  7.57%
99. COc1ccccc1-c1cc(C(=O)N(C)C)nc2c1cnn2C  7.83%
100. CSCCc1n[nH]c2c1CN(S(=O)(=O)c1cn(C)c(C)n1)CC2  8.58%
101. O=C(c1c[nH]nn1)N1CCN(C(c2ccccc2)C(F)(F)F)CC1 (stereo unspecified)  8.92%
102. CNC(=O)c1cccc(CCNc2ncc(Br)cn2)c1  9.5%
103. CCS(=O)(=O)N1CCC2(CC1)CC[C@@]1(C(=O)N(C)C)CN(C)C[C@@H]21  10.4%
104. CN(CCO)Cc1nnc(C2CCN(C(=O)c3cccnc3)CC2)n1C  11.4%
105. COCC(=O)N1CCN(Cc2cc(F)cc(Br)c2)CC1  15.8%
106. CC(C)n1[nH]c(=O)c2c1NC(=O)CC2c1cccc(OC(F)F)c1 (stereo unspecified)  16%
107. CN(Cc1ccc(Cl)cc1)S(=O)(=O)N(C)Cc1cnn(C)c1  16.5%
108. Cc1ccc(NCCCNC(=O)NCC2CCS(=O)(=O)C2)nc1 (stereo unspecified)  17.2%
109. COc1ccc(-c2ccnc(N)c2)c(OC)c1  17.6%
110. O=C(O)c1ccn(-c2ccccc2NS(=O)(=O)c2ccccc2)n1  23%
111. Cc1n[nH]c(C2CN(CC(=O)NCc3ccco3)CCO2)n1 (stereo unspecified)  23%

From ChEMBL document CHEMBL4513216, “Probing the Open Global Health Chemical Diversity Library for Multistage-Active Starting Points for Next-Generation Antimalarials” (ACS Infect Dis, 2020)
